# Screening results deposited in PubChem by several laboratories.
# Cneo AK release = Cryptococcus neoformans lysis via adenylate kinase release; actives 0.2% (n = 360,000); AID 651654; C. neoformans lysis, adenylate kinase release luminescence, 4 h; normalised: neutral wells 0, clomiphene wells 100; lysis activity, % at 15 µM;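 active = mean lysis activity across replicates of at least 80%, whatever share of replicates individually reach that level; inactive = mean lysis activity below 80%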
#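 Material – Cryptococcus neoformans yeast cells · Quantity – 5 × 10^6 yeast cells/mL · Buffer or medium – YPD medium · Compound – single dose · Timing – 4 h static compound exposure, 37 °C, read 1 h post-reagent · Signal – adenylate kinase release luminescence · Read-out basis – lysis from increased AK signal · Benchmarks – Clomiphene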
# Statin myotox sup = protects C2C12 myotubes from simvastatin toxicity. ATP luminescence, 48 h; scaled: DMSO 0, geranylgeraniol control 100. actives 0.78% (n = 330,000). AID 602340. rescue of ATP level, % at 7.49 µM;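 active = mean ATP rescue above about 67%, or every replicate alone reaching that limit, limit read from the data, passing the limit was not always enough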;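 note: myotubes were challenged with 10 µM simvastatin during compound exposure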
# Efflux pump mplx = inhibitors of Candida antifungal efflux pumps expressed in yeast; inhibition, % at 10 µM; actives 0.44% (n = 330,000); S. cerevisiae Candida pump triplex, Nile Red efflux;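 active = plate passing quality check with inhibition over a set limit, or well fluorescence over plate mean plus 4 SD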;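 note: Nile Red retained in pooled yeast measured as flow cytometry median fluorescence; 0% = buffer negative control and 100% = Enniatin B positive control; higher means more Nile Red kept so more efflux inhibition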
# SUMO Mot1 rescue = blocks SUMOylation pathway, rescuing yeast Mot1-301 growth | S. cerevisiae Mot1-301 growth rescue, ATP luminescence, 38.5C; percent above DMSO median, 100 means doubled | actives 1% (n = 320,000) | growth rescue, % at 18.8 µM;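 active = every valid replicate shows activation above 250% relative to neutral control wells; inactive = the rest, any valid replicate at or below 250%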;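 note: OY570 slx delta 5 strain wells were the positive control but not used for scaling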
# Yeast Mot1 SUMO = SUMO pathway inhibitors in yeast Mot1-301 growth; shares compounds with SUMO Mot1 rescue; S. cerevisiae Mot1-301 galactose growth, ATP luminescence, 24 h; -100 = growth of slx-deleted rescue strain; growth activity, percent, % at 42 µM; 2,300 tested, under 10 active;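 active = Signal drops as the depositor expects, and the fitted half-maximal dose is no more than ten times the top valid tested dose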;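 note: more negative values mean stronger growth rescue toward the control strain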
# * hit, by the source's call; x = no result shown; + = active, no number; ! = not active in a repeat. In the library only some 1.8% were active in any assay of this set; here they are far more common.
SMILES,Cneo AK release,Statin myotox sup,Efflux pump mplx,SUMO Mot1 rescue,Yeast Mot1 SUMO
CN(C)CC(=O)N[C@H]1CC[C@@H](CCNC(=O)C2CCC2)O[C@H]1CO,0.5,4.9,x,x,x
CCOC(=O)c1sc(NC(=O)C(CC)OC(=O)c2ccco2)nc1C (centres undefined),0.1,0.7,0.1,889.2*,0.3
CCOC(=O)C1CCN(CC(O)COCc2ccccc2)CC1 (centres undefined),0.4,0.9,0.4,554.3*,-0.3
O=C(NNC(=O)c1cccs1)c1csc(N2CCOCC2)n1,3.2,3.6,0.1,38.1,x
COC(CNC(=O)c1cn(C)c2ccc(S(=O)(=O)N3CCOCC3)cc2c1=O)OC,-0.2,12.8,-0.1,606.0*,0.4
O=C(CSc1nnc(COc2ccccc2Cl)o1)NC(=O)NC1CCCC1,-0.5,-2.7,-0.1,391.5*,0.0
O=c1c(O)c(-c2ccc(O)c(O)c2)oc2cc(O)cc(O)c12,-1.4,-4.5,0.0,7.0,x
C[C@H](O)C#Cc1ccc([C@@H]2[C@@H](CO)N3CCCCN(C(=O)c4ccc(F)cc4)C[C@@H]23)cc1,-1.4,x,x,x,x
CC(C)c1ccc(NC(=O)COc2nnc(-c3cccs3)c(-c3cccs3)n2)cc1,-0.4,-1.6,0.1,810.1*,0.4
CCNC(=O)NC1c2ccccc2CSc2ccccc21 (centres undefined),-1.9,18.1,-0.1,613.6*,-0.3
Cc1c(NC(=O)CN2C(=O)NC(C)(c3ccc(OC(F)F)cc3)C2=O)c(=O)n(-c2ccccc2)n1C (centres undefined),x,x,-0.1,378.7*,0.5
O=C(Cc1cccs1)N1CCCC(c2nc3c(nnn3Cc3ccc(F)cc3)c(=O)[nH]2)C1 (centres undefined),1.8,43.9,1.2,532.9*,0.5
O=C(Nc1ccsc1C(=O)O)c1cccc(C(F)(F)F)c1,x,x,0.3,968.1*,0.3
COc1ccc(-c2nc3c4ccccc4ccn3c2Cc2cccc(Cl)c2)cc1OC,-0.2,14.0,x,x,x
CCOC(=O)CCN(c1ccccc1)S(=O)(=O)c1ccc(-c2ccc(=O)[nH]n2)s1,-12.4,7.2,-0.2,587.5*,-0.1
CS(=O)(=O)c1ccc(Cl)c(NC(=O)c2ccc3ccccc3c2)c1,0.1,4.1,0.0,+,0.4
COC(=O)c1cc(C#N)c(Oc2cccc(C)c2C)nc1C,-1.7,29.8,0.1,43.0,x
COc1ccc(Cc2nc(-c3cccc(C)c3)no2)cc1,-1.8,13.5,0.0,354.6,x
CCc1ccc(CN2CCN(c3ncccn3)CC2)cc1,-0.5,-8.5,-0.1,0.2,x
O=C(CC(Nc1ccc(F)cc1)c1ccccc1)c1ccccc1 (centres undefined),x,x,0.1,-17.4,x
COc1ccc2nc(C)cc(SCC(=O)NNC(=O)COc3ccccc3)c2c1,-6.0,-7.9,0.3,-16.1,x
CCOC(=O)C1CCCN(C(=O)c2cc(-c3ccc(F)cc3)nc3ccccc23)C1 (centres undefined),-3.5,-1.2,0.1,463.4*,-0.1
CCONc1ncnc2nonc12,-0.3,6.0,-0.1,-3.6,x
Cc1ccc(/C(C#N)=C\c2ccc(N3CCOCC3)o2)cc1,0.2,15.3,0.0,30.6,x
CCN(CC)CCCNC(=O)c1cn(CC)c2cc(N3CCN(C(=O)c4ccco4)CC3)c(F)cc2c1=O,0.3,-1.4,-0.1,2.2,x
SMILES,Cneo AK release,Statin myotox sup,Efflux pump mplx,SUMO Mot1 rescue,Yeast Mot1 SUMO
CCOC(=O)C1CCN(CC(O)COc2ccc(C(C)(C)C)cc2)CC1 (centres undefined),-1.4,0.5,0.2,376.4*,0.0
Cc1[nH]c2ccccc2c1/C=N/NC(=O)c1cccc(Br)c1,-0.7,-61.9,-0.3,496.5*,-0.1
COc1ccc(/C=N/NC(=O)c2c(C)nc3ccccn23)cc1[N+](=O)[O-],x,x,0.0,569.1*,0.4
CC1(C)CN(O)CCN1O,x,x,0.3,84.2,x
COc1ccc(OC)c(Nc2nc(N)c([N+](=O)[O-])c(NCc3ccccc3)n2)c1,1.1,x,0.1,1.1,x
O=C(O)c1ccc(-c2ccc(/C=N/Nc3ccc([N+](=O)[O-])cc3)o2)cc1,x,x,0.1,196.9,x
C[C@H]1CN([C@@H](C)CO)C(=O)CCCn2cc(nn2)CO[C@@H]1CN(C)Cc1ccc(O)cc1,-16.0,5.4,x,x,x
Cc1cccc(N2C(=O)CSC2c2cccnc2)c1 (centres undefined),-0.2,-10.0,-1.1,686.5*,0.1
Cc1sc(NC(=O)c2ccc(Br)s2)c(C(N)=O)c1C,-2.4,-2.5,-0.1,408.3*,-1.9
COC(=O)c1ccc(CSc2nc3ccccc3c(=O)n2CC(C)C)o1,x,x,0.0,838.8*,0.5
Cc1ccc(N(CC(=O)NCCc2ccc(Cl)cc2)S(=O)(=O)c2c(C)noc2C)cc1,-0.8,4.4,0.3,509.9*,-0.3
COc1ccc(OC)c(-c2csc(CCn3nc(C)cc3C)n2)c1,0.8,-7.4,0.0,491.1,x
CCOc1cc(/C=N/NC(=O)COc2cccc(C)c2)ccc1OC(=O)c1cccs1,-5.3,-3.9,0.1,1.9,x
Oc1c(Br)cc(Cl)cc1C=Nc1ccc(N2CCOCC2)cc1,13.9,x,0.3,17.1,x
COc1ccc2c(c1)[C@H]1[C@H](CO2)[C@H](c2ccccc2)[C@]2(C)C(=O)Nc3cc(F)ccc3C(=O)N12,1.5,-2.2,0.1,375.5*,-1.0
CCn1c(CSCc2ccc(F)cc2)nnc1SCC(=O)NCc1ccccc1,0.9,4.6,0.1,924.1*,0.2
O=C(NCCCO)/C(=C\c1cn(-c2ccccc2)nc1-c1cccnc1)NC(=O)c1ccccc1,x,x,0.0,501.6,x
O=C(Nc1ccc(S(=O)(=O)N2CCCCC2)cc1)C1CC(=O)N(Cc2ccccc2)C1 (centres undefined),1.8,4.4,-0.1,272.8,x
CC(=O)Oc1cccc(N2C(=O)c3ccc(C(=O)Nc4c[nH]c(=O)[nH]c4=O)cc3C2=O)c1,x,x,0.1,553.9*,0.2
CCCCn1c(SCC(=O)NCc2ccco2)nc2c(sc3ccccc32)c1=O,0.0,-8.9,0.7,7.5,x
CCc1ccc(N(C(=O)CCC(=O)Nc2cc(C)on2)C(C(=O)NC(C)(C)C)c2ccc(OC)cc2)cc1 (centres undefined),0.4,9.1,0.1,-22.4,x
Nc1c(N(CCC2=CCCCC2)C(=O)COc2ccc([N+](=O)[O-])cc2)c(=O)[nH]c(=O)n1Cc1ccccc1,-0.7,-145.7,x,x,x
Cc1ccccc1-n1c(-c2cccnc2)n[nH]c1=S,10.1,x,0.2,+,0.4
COC(=O)N/N=C/c1ccc(-c2ccc(Cl)cc2Cl)o1,-5.1,x,0.1,454.5*,-0.6
COC(=O)C(C)Sc1nc2c(cnn2-c2ccc(F)cc2)c(=O)[nH]1 (centres undefined),-0.6,13.8,0.2,2.5,x
CC(C)NC(=O)Nc1ccc2c(c1)C(=O)N([C@H](C)CO)C[C@H](C)[C@H](CN(C)C(=O)Cc1ccccc1)OCCCC[C@H](C)O2,-1.3,x,x,x,x
CCCNCC(O)COc1ccccc1C(=O)CCc1ccccc1 (centres undefined),-2.6,-6.1,0.0,400.2*!,-0.2
Cc1nn(-c2ccccc2)c(Cl)c1/C=C/C(=O)c1ccccc1,7.3,x,0.0,5.8,x
